Reference: ChEMBL document CHEMBL3286116, “Synthesis, biological evaluation and structure-activity correlation study of a series of imidazol-based compounds as Candida albicans inhibitors” (Eur J Med Chem, 2014)
Converted amounts (≈) assume the structure as drawn.

What was measured:
Type in all cases: functional
Candida albicans [1] = assay: Antifungal activity against Candida albicans ATCC 90028 after 48 hrs by CLSI broth microdilution method; conditions: ATCC 90028, 48 h
Outline: (§1)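 Yeast CLSI broth microdilution (M27-A3). Compounds dissolved in DMSO at 100× the top test concentration, then diluted as serial two-fold dilutions in RPMI 1640 to final 0.125–64. Inoculum was 1.0–1.5 × 10^3 cells mL−1, incubated at 35 °C and read for growth at 48 h. MIC is the lowest concentration giving ≥50% growth inhibition versus growth control. Reported as the median of five replicates and as the geometric mean.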

Candida albicans [2] = assay: Antifungal activity against Candida albicans ATCC 20891 after 48 hrs by CLSI broth microdilution method; conditions: ATCC 20891, 48 h; outline: as §1
Candida albicans [3] = assay: Antifungal activity against Candida albicans PMC 1011 after 48 hrs by CLSI broth microdilution method; conditions: PMC 1011, 48 h; outline: as §1
Pichia kudriavzevii [4] = assay: Antifungal activity against Candida krusei DSM 6128 after 48 hrs by CLSI broth microdilution method; conditions: DSM 6128, 48 h; outline: as §1
Pichia kudriavzevii [5] = assay: Antifungal activity against Candida krusei PMC 0613 after 48 hrs by CLSI broth microdilution method; conditions: PMC 0613, 48 h; outline: as §1
Candida tropicalis [6] = assay: Antifungal activity against Candida tropicalis PMC 0910 after 48 hrs by CLSI broth microdilution method; conditions: PMC 0910, 48 h; outline: as §1
Candida tropicalis [7] = assay: Antifungal activity against Candida tropicalis DSM 11953 after 48 hrs by CLSI broth microdilution method; conditions: DSM 11953, 48 h; outline: as §1
Candida parapsilosis [8] = assay: Antifungal activity against Candida parapsilosis DSM 11224 after 48 hrs by CLSI broth microdilution method; conditions: Lodderomyces parapsilosis, DSM 11224, 48 h; outline: as §1
Candida parapsilosis [9] = assay: Antifungal activity against Candida parapsilosis ATCC 22019 after 48 hrs by CLSI broth microdilution method; conditions: Lodderomyces parapsilosis, ATCC 22019, 48 h; outline: as §1
Nakaseomyces glabratus [10] = assay: Antifungal activity against Candida glabrata PMC 0805 after 48 hrs by CLSI broth microdilution method; conditions: PMC 0805, 48 h; outline: as §1
Nakaseomyces glabratus [11] = assay: Antifungal activity against Candida glabrata PMC 0807 after 48 hrs by CLSI broth microdilution method; conditions: PMC 0807, 48 h; outline: as §1
Cryptococcus neoformans [12] = assay: Antifungal activity against Cryptococcus neoformans PMC 2123 after 72 hrs by CLSI broth microdilution method; conditions: PMC 2123, 72 h
Outline: (§2)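 Cryptococcus neoformans tested by CLSI broth microdilution in RPMI 1640, with serial two-fold dilutions from DMSO stocks at 100× the top concentration, final 0.125–64. Inoculum was 1.0–1.5 × 10^3 cells mL−1 at 35 °C, with growth read at 72 h. MIC is the lowest concentration with ≥50% growth inhibition versus control. Median of five replicates, plus geometric mean.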

Cryptococcus neoformans [13] = assay: Antifungal activity against Cryptococcus neoformans PMC 2136 after 72 hrs by CLSI broth microdilution method; conditions: PMC 2136, 72 h; outline: as §2
Cryptococcus neoformans [14] = assay: Antifungal activity against Cryptococcus neoformans PMC 2115 after 72 hrs by CLSI broth microdilution method; conditions: PMC 2115, 72 h; outline: as §2
Cryptococcus neoformans [15] = assay: Antifungal activity against Cryptococcus neoformans PMC 2103 after 72 hrs by CLSI broth microdilution method; conditions: PMC 2103, 72 h; outline: as §2
Cryptococcus neoformans [16] = assay: Antifungal activity against Cryptococcus neoformans PMC 2107 after 72 hrs by CLSI broth microdilution method; conditions: PMC 2107, 72 h; outline: as §2
Cryptococcus neoformans [17] = assay: Antifungal activity against Cryptococcus neoformans PMC 2102 after 72 hrs by CLSI broth microdilution method; conditions: PMC 2102, 72 h; outline: as §2
Cryptococcus neoformans [18] = assay: Antifungal activity against Cryptococcus neoformans DSM 11959 after 72 hrs by CLSI broth microdilution method; conditions: DSM 11959, 72 h; outline: as §2
Cryptococcus neoformans [19] = assay: Antifungal activity against Cryptococcus neoformans PMC 2111 after 72 hrs by CLSI broth microdilution method; conditions: PMC 2111, 72 h; outline: as §2
[20] = tested on: Trichophyton mentagrophytes; assay: Antifungal activity against Trichophyton mentagrophytes DSM 4870 after 72 hrs by CLSI broth microdilution method; conditions: DSM 4870, 72 h
Outline: (§3)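 Dermatophytes tested by CLSI broth microdilution for filamentous fungi (M38-A2). Serial two-fold dilutions of DMSO-dissolved compound in RPMI 1640, final 0.125–64. Inoculum was 0.4–5 × 10^4 CFU mL−1, incubated at 35 °C and read at 72 h. MIC80 is the lowest concentration giving ≥80% growth inhibition versus growth control. Median of five replicates, plus geometric mean.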

[21] = tested on: Trichophyton mentagrophytes; assay: Antifungal activity against Trichophyton mentagrophytes PMC 6515 after 72 hrs by CLSI broth microdilution method; conditions: PMC 6515, 72 h; outline: as §3
[22] = tested on: Trichophyton mentagrophytes; assay: Antifungal activity against Trichophyton mentagrophytes PMC 6531 after 72 hrs by CLSI broth microdilution method; conditions: PMC 6531, 72 h; outline: as §3
[23] = tested on: Trichophyton mentagrophytes; assay: Antifungal activity against Trichophyton mentagrophytes PMC 6509 after 72 hrs by CLSI broth microdilution method; conditions: PMC 6509, 72 h; outline: as §3
[24] = tested on: Trichophyton mentagrophytes; assay: Antifungal activity against Trichophyton mentagrophytes PMC 6503 after 72 hrs by CLSI broth microdilution method; conditions: PMC 6503, 72 h; outline: as §3
[25] = tested on: Trichophyton mentagrophytes; assay: Antifungal activity against Trichophyton mentagrophytes PMC 6552 after 72 hrs by CLSI broth microdilution method; conditions: PMC 6552, 72 h; outline: as §3
Nannizzia gypsea [26] = assay: Antifungal activity against Microsporum gypseum PMC 7303 after 72 hrs by CLSI broth microdilution method; conditions: PMC 7303, 72 h; outline: as §3
Nannizzia gypsea [27] = assay: Antifungal activity against Microsporum gypseum PMC 7331 after 72 hrs by CLSI broth microdilution method; conditions: PMC 7331, 72 h; outline: as §3
Nannizzia gypsea [28] = assay: Antifungal activity against Microsporum gypseum DSM 3824 after 72 hrs by CLSI broth microdilution method; conditions: DSM 3824, 72 h; outline: as §3
Candida albicans [29] = assay: Antifungal activity against Candida albicans ATCC 24433 after 48 hrs by CLSI broth microdilution method; conditions: ATCC 24433, 48 h; outline: as §1
Candida albicans [30] = assay: Antifungal activity against Candida albicans ATCC 3153 after 48 hrs by CLSI broth microdilution method; conditions: ATCC 3153, 48 h; outline: as §1
Candida albicans [31] = assay: Antifungal activity against Candida albicans ATCC 10231 after 48 hrs by CLSI broth microdilution method; conditions: ATCC 10231, 48 h; outline: as §1
Candida albicans [32] = assay: Antifungal activity against Candida albicans ATCC 76615 after 48 hrs by CLSI broth microdilution method; conditions: ATCC 76615, 48 h; outline: as §1
Candida albicans [33] = assay: Antifungal activity against Candida albicans ATCC 10261 after 48 hrs by CLSI broth microdilution method; conditions: ATCC 10261, 48 h; outline: as §1

MIC50 (Candida albicans [1]) [µg/mL]	MIC50 (Candida albicans [2]) [µg/mL]	MIC50 (Candida albicans [3]) [µg/mL]	MIC50 (Pichia kudriavzevii [4]) [µg/mL]	MIC50 (Pichia kudriavzevii [5]) [µg/mL]	MIC50 (Candida tropicalis [6]) [µg/mL]	MIC50 (Candida tropicalis [7]) [µg/mL]	MIC50 (Candida parapsilosis [8]) [µg/mL]	MIC50 (Candida parapsilosis [9]) [µg/mL]	MIC50 (Nakaseomyces glabratus [10]) [µg/mL]	MIC50 (Nakaseomyces glabratus [11]) [µg/mL]	MIC50 (Cryptococcus neoformans [12]) [µg/mL]	MIC50 (Cryptococcus neoformans [13]) [µg/mL]	MIC50 (Cryptococcus neoformans [14]) [µg/mL]	MIC50 (Cryptococcus neoformans [15]) [µg/mL]	MIC50 (Cryptococcus neoformans [16]) [µg/mL]	MIC50 (Cryptococcus neoformans [17]) [µg/mL]	MIC50 (Cryptococcus neoformans [18]) [µg/mL]	MIC50 (Cryptococcus neoformans [19]) [µg/mL]	MIC80 [20] [µg/mL]	SMILES	also measured
2 (≈ 4.39 µM)	8 (≈ 17.5 µM)	16 (≈ 35.1 µM)	128 (≈ 281 µM)	16 (≈ 35.1 µM)	64 (≈ 140 µM)	128 (≈ 281 µM)	4 (≈ 8.77 µM)	8 (≈ 17.5 µM)	64 (≈ 140 µM)	64 (≈ 140 µM)	64 (≈ 140 µM)	8 (≈ 17.5 µM)	32 (≈ 70.2 µM)	8 (≈ 17.5 µM)	8 (≈ 17.5 µM)	16 (≈ 35.1 µM)	8 (≈ 17.5 µM)	8 (≈ 17.5 µM)	64 (≈ 140 µM)	O=C(OC(Cn1ccnc1)c1ccc(Cl)cc1)N1CCN(c2ccc([N+](=O)[O-])cc2)CC1 (stereo unspecified)	MIC80 [21]: 32 µg/mL (≈ 70.2 µM); MIC80 [22]: 32 µg/mL (≈ 70.2 µM); MIC80 [23]: 32 µg/mL (≈ 70.2 µM); MIC80 [24]: 64 µg/mL (≈ 140 µM); MIC80 [25]: 32 µg/mL (≈ 70.2 µM); MIC80 (Nannizzia gypsea [26]): 32 µg/mL (≈ 70.2 µM); MIC80 (Nannizzia gypsea [27]): 16 µg/mL (≈ 35.1 µM); MIC80 (Nannizzia gypsea [28]): 64 µg/mL (≈ 140 µM); MIC50 (Candida albicans [29]): 32 µg/mL (≈ 70.2 µM); MIC50 (Candida albicans [30]): 16 µg/mL (≈ 35.1 µM); MIC50 (Candida albicans [31]): 16 µg/mL (≈ 35.1 µM); MIC50 (Candida albicans [32]): 128 µg/mL (≈ 281 µM); MIC50 (Candida albicans [33]): 8 µg/mL (≈ 17.5 µM)
4 (≈ 8.98 µM)	8 (≈ 18 µM)	4 (≈ 8.98 µM)	128 (≈ 287 µM)	8 (≈ 18 µM)	16 (≈ 35.9 µM)	64 (≈ 144 µM)	8 (≈ 18 µM)	1 (≈ 2.25 µM)	8 (≈ 18 µM)	32 (≈ 71.9 µM)	2 (≈ 4.49 µM)	2 (≈ 4.49 µM)	4 (≈ 8.98 µM)	2 (≈ 4.49 µM)	2 (≈ 4.49 µM)	4 (≈ 8.98 µM)	2 (≈ 4.49 µM)	2 (≈ 4.49 µM)	8 (≈ 18 µM)	O=C(O[C@@H](Cn1ccnc1)c1ccc(Cl)cc1)N1CCN(c2ccc(Cl)cc2)CC1	MIC80 [21]: 4 µg/mL (≈ 8.98 µM); MIC80 [22]: 8 µg/mL (≈ 18 µM); MIC80 [23]: 8 µg/mL (≈ 18 µM); MIC80 [24]: 4 µg/mL (≈ 8.98 µM); MIC80 [25]: 8 µg/mL (≈ 18 µM); MIC80 (Nannizzia gypsea [26]): 8 µg/mL (≈ 18 µM); MIC80 (Nannizzia gypsea [27]): 16 µg/mL (≈ 35.9 µM); MIC80 (Nannizzia gypsea [28]): 8 µg/mL (≈ 18 µM); MIC50 (Candida albicans [29]): 8 µg/mL (≈ 18 µM); MIC50 (Candida albicans [30]): 4 µg/mL (≈ 8.98 µM); MIC50 (Candida albicans [31]): 8 µg/mL (≈ 18 µM); MIC50 (Candida albicans [32]): 8 µg/mL (≈ 18 µM); MIC50 (Candida albicans [33]): 4 µg/mL (≈ 8.98 µM)
